Rpn11 inh: Rpn11 (human) deubiquitinase inhibition. human 26S proteasome, Ub4-pepOG fluorescence polarization; 20S core pre-blocked with epoxomicin. inhibition, % at 20 µM. 360,000 compounds, 0.59% hits. AID 588493;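 active = inhibition at 20 µM, scaled to each plate's controls, above about 33%, limit read from the data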
HNF4A DNA FP: change in binding of human HNF4 alpha to DNA | P41235 | HNF4a-FITC DNA binding, fluorescence polarization, 1 h | activity change, % at 10 µM | 360,000 compounds, 0.3% hits | AID 1224865; in the data active = activity change above about 30%, passing the limit was not always enough
IDE act: activators of human insulin-degrading enzyme in cells; P14735; HEK cells, FAbeta-B cleavage, fluorescence polarization; 0% vehicle, 100% cell-free pure enzyme wells; activation, % at 5.96 µM; 340,000 compounds, 0.073% hits; AID 493087;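 active = activation above the mean of all tested compounds plus 3 SD, set per screening campaign, cut at about 17% in these data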
CSN inh: CSN deneddylation inhibition | inhibition, % at 12.5 µM | AID 651999 | Q92905 | Purified CSN, SCF-Nedd8-OG deneddylation, fluorescence polarization | 360,000 compounds, 0.38% hits;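 active = pattern-corrected inhibition above about 35%, with an unprinted fluorescence ratio check between 0.5 and 1.5, limit read from the data, passing the limit was not always enough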;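 note: 0% = enzyme with substrate and 100% = substrate without enzyme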
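Assay system: Purified human Csn5 enzyme expressed in HEK293T cells | Amount: Enzyme 0.24 nM | Measured by: Fluorescence polarization readout | Medium: Tris/NaCl/DTT buffer, pH 7.5 | Compound dosing: One concentration, 12.5 µM, 0.25% DMSO | Times: 90 min incubation of compound, enzyme and substrate at room temperature | Control set: no-enzyme wells high, enzyme-with-substrate wells low | Read-out: % inhibition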
IDE cell inh: cellular human IDE inhibition | AID 434962 | HEK cells, FAbetaB cleavage, fluorescence polarization | inhibition, % at 5.59 µM | 320,000 compounds, 0.41% hits;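 active = percent inhibition above the average of all tested compounds plus 3 SD, set per screening campaign, cut at about 16% in these data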;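 note: IDE supplied by intact live HEK cells; FP after avidin binding of uncleaved biotin substrate so inhibition keeps polarization high; 0% = DMSO wells and 100% = 60 µM reference IDE inhibitor Ii1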
TPT1 inh: C. albicans TPT1 enzyme inhibition; inhibition, % at 5 µM; AID 1962; recombinant caTPT1, FP RNA substrate dephosphorylation; 300,000 compounds, 0.81% hits;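 active = inhibition above the mean of all tested compounds plus 3 SD, set per screening campaign, cut at about 24% in these data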;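 note: plate controls were DMSO alone for no effect and ferristatin control at 100 nM for full effect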
caTPT1 confirm: TPT1 (C. albicans) inhibition, confirmation; recombinant caTPT1, fluorescence polarization, RNase T1 coupled; inhibition, % at 5 µM; 2,400 compounds, 74% hits; shares compounds with TPT1 inh;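 active = inhibition above the primary screen limit, the mean inhibition of all tested compounds plus 3 SD, cut at about 25% in these data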
RNase T1 inh: counter-screen for TPT1 inhibitors: inhibitors of Aspergillus oryzae RNase T1; shares compounds with TPT1 inh; RNase T1 cleavage, fluorescence polarization, 1536-well; inhibition, % at 5 µM; 2,400 compounds, 83% hits;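 active = inhibition above the solvent-only control well mean plus 3 SD, limit set per screening run, cut at about 23% in these data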;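 note: plate controls were DMSO wells with enzyme for no effect and wells without RNase T1 for full effect; inhibitors block cleavage so intact labeled substrate keeps polarization high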
Target sequence (P00651 whole entry, looked up): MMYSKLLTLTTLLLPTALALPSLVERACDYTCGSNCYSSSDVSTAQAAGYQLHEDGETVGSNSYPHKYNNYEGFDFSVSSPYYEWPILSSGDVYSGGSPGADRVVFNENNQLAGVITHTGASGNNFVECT
IDE cell inh cf: confirmation of human insulin-degrading enzyme inhibitors in cells; 1,200 compounds, 51% hits; shares compounds with IDE cell inh; inhibition, % at 5.59 µM; AID 435028; HEK cells, FAbetaB cleavage, fluorescence polarization;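 active = mean inhibition across triplicate wells above the cutoff set by the earlier primary insulin-degrading enzyme screen, cut at about 16% in these data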;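 note: 0% = DMSO wells and 100% = 60 µM reference IDE inhibitor Ii1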
HEK cytotox: HEK cell cytotoxicity, counter-screen for IDE inhibitors | shares compounds with IDE cell inh | 1,200 compounds, 28% hits | inhibition, % at 5.59 µM | HEK293 cytotoxicity, ATP luminescence; in the data active = inhibition above about 22%;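 note: 0% = vehicle wells and 100% = reference cytotoxic drug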
Rpn11 confirm: confirmation of human proteasome Rpn11 inhibitors | purified human 26S proteasome, Ub4-pepOG fluorescence polarization; proteasome pretreated with epoxomicin | shares compounds with Rpn11 inh | AID 602318 | 1,900 compounds, 29% hits | inhibition, % at 20 µM
MMP-2 counter-1: blocks human MMP-2, flagging nonselective RPN11 hits; 1,900 compounds, 4% hits; shares compounds with Rpn11 inh; inhibition, % at 20 µM; recombinant MMP-2, FRET peptide cleavage fluorescence; AID 602330;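 note: human MMP-2 activated beforehand with APMA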
Target sequence (P08253 whole entry, looked up): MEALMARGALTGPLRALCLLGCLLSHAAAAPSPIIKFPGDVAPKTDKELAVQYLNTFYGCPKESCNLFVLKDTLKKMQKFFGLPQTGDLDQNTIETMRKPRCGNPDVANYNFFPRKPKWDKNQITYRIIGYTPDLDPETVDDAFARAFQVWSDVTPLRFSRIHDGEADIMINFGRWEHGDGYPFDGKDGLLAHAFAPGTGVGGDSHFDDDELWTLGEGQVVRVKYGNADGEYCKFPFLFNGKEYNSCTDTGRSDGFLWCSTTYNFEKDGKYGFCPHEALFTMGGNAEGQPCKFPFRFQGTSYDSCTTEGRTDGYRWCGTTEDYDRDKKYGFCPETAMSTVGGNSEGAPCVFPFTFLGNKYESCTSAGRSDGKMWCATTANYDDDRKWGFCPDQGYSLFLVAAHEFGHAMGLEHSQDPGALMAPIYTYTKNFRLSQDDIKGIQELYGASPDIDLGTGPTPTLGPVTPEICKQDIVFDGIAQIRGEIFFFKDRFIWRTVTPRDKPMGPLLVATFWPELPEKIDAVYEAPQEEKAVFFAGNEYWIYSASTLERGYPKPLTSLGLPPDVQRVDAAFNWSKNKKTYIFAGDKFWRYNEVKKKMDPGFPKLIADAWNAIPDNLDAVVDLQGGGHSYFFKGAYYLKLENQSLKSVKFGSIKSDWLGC
Thrombin FP: blocks bovine thrombin, flagging nonselective RPN11 hits; inhibition, % at 20 µM; bovine thrombin cleavage of Ub4-pepOG, fluorescence polarization; 1,900 compounds, 13% hits; shares compounds with Rpn11 inh; AID 602333;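 active = mean inhibition at least 40% at 20 µM, or signal 3 deviations below plate average, so some actives read negative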;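 note: plate controls were thrombin with DMSO for no effect and buffer wells lacking thrombin for full effect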
CSN deneddyl val: validation of inhibitors of human CSN-mediated cullin deneddylation; shares compounds with CSN inh; Csn5 deneddylation of SCF-Nedd8OG, fluorescence polarization, 90 min; inhibition, % at 16.6 µM; 540 compounds, 62% hits; in the data active = inhibition above about 50%;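 note: 0% = DMSO with enzyme and 100% = no enzyme wells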
MMP-2 counter-2: counter-screen for CSN deneddylation inhibitors: human MMP-2 inhibition | 540 compounds, 33% hits | recombinant MMP-2, FRET substrate fluorescence, 60 min | inhibition, % at 16.6 µM | shares compounds with CSN inh;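 active = corrected plate-normalized z-score of 5 or more, or -5 or less, or inhibition of 15% or more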;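 note: plate controls were DMSO wells with enzyme for no effect and buffer wells lacking MMP-2 for full effect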
Thrombin cntr: thrombin (bovine) inhibition, counter-screen for CSN hits | 540 compounds, 49% hits | AID 720656 | inhibition, % at 16.6 µM | shares compounds with CSN inh | bovine thrombin cleavage of Ub4-pepOG, fluorescence polarization;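 active = inhibition at or above a set limit, with a fluorescence interference ratio between 0.5 and a set maximum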
* marks the source's active call; other numbers are inactive results; i = inactive; x = no result given; + = active, no number. Rows were chosen to be rich in hits. Some 1.7% of all compounds tested hit in one or more screens of this group. Cut-off read from the data, not from the text of the source, unless noted: active = inhibition above about 40%; inactive = the rest.

SMILES | Rpn11 inh | HNF4A DNA FP | IDE act | CSN inh | IDE cell inh | TPT1 inh | caTPT1 confirm | RNase T1 inh | Rpn11 confirm | MMP-2 counter-1 | Thrombin FP | others
O=C1c2ccccc2C(c2nnnn2-c2ccc3c(c2)OCCO3)N1Cc1cccc(F)c1 (stereo not given) | x | 0 | x | 2 | x | x | x | x | x | x | x
C(=C\c1ccc2nncn2c1)/c1ccccc1 | x | 16 | x | 13 | x | x | x | x | x | x | x
O=C(COC(=O)COc1ccccc1[N+](=O)[O-])NC1CCCCC1 | 0 | -3 | 5 | 0 | -2 | x | x | x | x | x | x
O=C(O)CN1C(=O)/C(=C/C=C/c2ccccc2)SC1=S | 1 | 2 | 3 | 10 | 3 | 0 | x | x | x | x | x
COc1cc2c(cc1NC(=O)CSc1nnc(Cc3cccs3)n1Cc1ccco1)oc1ccccc12 | 17 | -1 | 1 | -6 | 4 | 1 | x | x | x | x | x
CN(C)c1ccc(/C=C/C(=O)c2cc(Cl)ccc2O)cc1 | x | 75* | -8 | 71* | 4 | 40* | 50* | 60* | x | x | x | CSN deneddyl val=68*;MMP-2 counter-2=-18;Thrombin cntr=42*
COC1=CC(=Cc2c(N)n3nc(CC(=O)N4CCOCC4)sc3nc2=O)C=C(OC)C1=O | x | 62* | -100 | 88* | 121* | 50* | 132* | 131* | x | x | x | IDE cell inh cf=26*;HEK cytotox=6;CSN deneddyl val=94*;MMP-2 counter-2=-20;Thrombin cntr=83*
CC[n+]1c(/C=C/N(C)c2ccccc2)oc2ccc(F)cc21 | x | 60* | 3 | 37* | 6 | 55* | 72* | 81* | x | x | x | CSN deneddyl val=122*;MMP-2 counter-2=-4;Thrombin cntr=47*
COc1cc2c3nnc(-c4ccc(F)cc4)c-3cn(Cc3cccc(C)c3)c2cc1OC | -15 | 13 | 5 | -73 | 3 | -23 | x | x | x | x | x
CCOC(=O)C1=CC[C@@H](c2cccc(Br)c2)N(S(=O)(=O)c2ccc(F)cc2)[C@H]1c1cccc(Cl)c1 | x | -3 | x | 1 | x | x | x | x | x | x | x
O=C(O)c1ccc(N/N=C/C=C/c2ccc([N+](=O)[O-])o2)cc1 | 33 | 24 | -47 | 45* | 50* | 44* | 63* | 72* | x | x | x | IDE cell inh cf=73*;HEK cytotox=8;CSN deneddyl val=43;MMP-2 counter-2=6;Thrombin cntr=14
O=C(CCN1C(=O)/C(=C\c2ccco2)SC1=S)Nc1ccc(C(=O)O)c(O)c1 | 70* | -20 | 3 | 57* | 1 | 25* | 11 | 15 | 23 | 26 | 22 | CSN deneddyl val=72*;MMP-2 counter-2=14;Thrombin cntr=1
COCCn1c(SCc2nc3sc(C(=O)OC)c(C)c3c(=O)[nH]2)nc2ccccc21 | 50* | 17 | 5 | 15 | -1 | 26* | 24 | 33* | 20 | -45 | 19
Cc1ccc(CNC(=O)Cn2nnc(C(=O)Nc3cccc(C)c3C)c2N)cc1 | 6 | 1 | 6 | 4 | -3 | 0 | x | x | x | x | x
CCOc1ccc2nc(NC3=NC(c4ccc(OC)cc4)CC(=O)N3)nc(C)c2c1 (stereo not given) | + | 14 | 1 | 13 | 4 | 26* | 18 | 25* | 44* | i | -5
O=C(O)C(c1ccccc1)N1C(=O)/C(=C\c2ccc(-c3ccccc3Cl)o2)SC1=S (stereo not given) | x | 62 | -6 | 92* | 11 | 124* | 128* | 130* | x | x | x | CSN deneddyl val=-58;MMP-2 counter-2=5;Thrombin cntr=94*
CC1(C(=O)NS(=O)(=O)c2ccc(Cl)s2)CCN1C(=O)C1(c2ccc(Cl)cc2)CCC1 (stereo not given) | 4 | -7 | x | 6 | x | x | x | x | x | x | x
O=C(COC(=O)c1cnc(Cl)c(Cl)c1)NC1CC1 | 2 | 3 | 6 | -3 | 2 | x | x | x | x | x | x
O=C(N/N=C/c1c(O)ccc2ccccc12)c1cccc(C(F)(F)F)c1 | x | 92* | -132 | 69* | 180* | 135* | 149* | 137* | x | x | x | IDE cell inh cf=137*;HEK cytotox=115*;CSN deneddyl val=63*;MMP-2 counter-2=-25*;Thrombin cntr=49*
COc1ccc2nc(N3C(=O)/C(=C/c4ccccc4)NC3=S)sc2c1 | x | 108 | -5 | 95* | 12 | 111* | 115* | 119* | x | x | x | CSN deneddyl val=92*;MMP-2 counter-2=-12;Thrombin cntr=74*
COc1ccc(NC(=O)C(c2ccccc2)n2c(=O)c(-c3ccco3)nc3ccccc32)cc1 (stereo not given) | x | 12 | x | -1 | x | x | x | x | x | x | x
COc1ccc(Br)cc1C1=CC(=O)C[C@H](c2ccc(F)cc2)C1 | 6 | -5 | x | 3 | x | x | x | x | x | x | x
C=CCNc1nc(-c2cccs2)c(CC(=O)O)s1 | -12 | 9 | 3 | 3 | 1 | 6 | x | x | x | x | x
COc1cc(SC#N)ccc1N=Cc1c(C)[nH]n(-c2ccc(C)c(C)c2)c1=O | 44* | 14 | -2 | 17 | -1 | 30* | 62* | 67* | -10 | -7 | -10
O=C1/C(=C\c2ccco2)CCC/C1=C\c1ccco1 | x | 62 | -32 | 39* | 15 | 55* | 65* | 72* | x | x | x | CSN deneddyl val=66*;MMP-2 counter-2=6;Thrombin cntr=53*
COc1cc(/C=C2\SC(=S)N(C(Cc3ccccc3)C(=O)O)C2=O)ccc1O (stereo not given) | 103* | 35* | -58 | 36* | 46* | 33* | 37* | 49* | 62* | -17 | 79* | IDE cell inh cf=109*;HEK cytotox=6;CSN deneddyl val=56*;MMP-2 counter-2=6;Thrombin cntr=68*
